These results are taken from ChEMBL document CHEMBL1155228, “Novel triazole ribonucleoside down-regulates heat shock protein 27 and induces potent anticancer activity on drug-resistant pancreatic cancer” (J Med Chem, 2009).

For data set [1], the system named is MIA PaCa-2. The data set can be described thus: Inhibition of chemoresistant human MIAPaCa2 cell proliferation after 48 hrs by MTT assay. The format is functional. The gist of the method:
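MiaPaCa-2 cells in DMEM with 10% FBS seeded at 15 000/well and left to attach overnight. Medium replaced with fresh medium holding a range of concentrations, or medium alone; gemcitabine control. Incubated 48 h at 37 °C, 5% CO₂, and viable cells measured by MTT. Mean ± SE of three independent experiments.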

Data set [2] concerns MIA PaCa-2. Nature of the data set: Induction of apoptosis in chemoresistant human MIAPaCa2 cells assessed as increase in caspase 3/7 activation after 48 hrs […] relative to control. The format is functional.
Data set [3] relates to Mus musculus. Nature of the data set: Toxicity in nude mouse xenografted with human MIAPaCa2 cells assessed as normal growth and behavior at 150 mg/kg, ip administered measured after 3 weeks. The note with it: in vivo, 504 h.
Data set [4] concerns MIA PaCa-2. The data set can be described thus: Inhibition of DNA synthesis in chemoresistant human MIAPaCa2 cells assessed as incorporation of [3H]thymidine into DNA after 4 hrs by liquid scintillation counting. The format is functional. In short, it runs like this: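 MiaPaCa-2 cells seeded at 15 000/well and treated in exponential growth for 4 h, with gemcitabine as comparator. Then labelled with [³H]thymidine (10 μCi/mL) for 6 h at 37 °C, 5% CO₂. Cells harvested and incorporated radioactivity measured by liquid scintillation counting.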

Data set [5] deals with Mus musculus. Nature of the data set: Toxicity in nude mouse xenografted with human MIAPaCa2 cells assessed as weight loss at 150 mg/kg, ip administered measured after 3 weeks. The settings on record: in vivo, 504 h.
Data set [6] has as its system MIA PaCa-2. The data set can be described thus: Induction of apoptosis in chemoresistant human MIAPaCa2 cells assessed as increase in caspase 3/7 activation after 48 hrs by […] relative to gemcitabine. Type of data set: functional. The gist of the method: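 MiaPaCa-2 cells seeded at 15 000/well; 24 h later treated for 48 h, with gemcitabine and no-treatment controls. Apo-ONE homogeneous caspase-3/7 reagent added 1:1 to culture, containing fluorogenic Z-DEVD-R110 substrate. Incubated 30 min at room temperature, then fluorescence read. Triplicate.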

In data set [7] the test system is MIA PaCa-2. The data set can be described thus: Inhibition of Hsp27 mRNA expression in chemoresistant human MIAPaCa2 cells after 24 hrs by RT-PCR analysis. Type of data set: functional. The gist of the method: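 MiaPaCa-2 cells treated 24 h. Total RNA isolated by TRIzol and reverse-transcribed. SYBR Green real-time PCR run with Hsp27 primers: 45 cycles of 95 °C 5 s, 57 °C 6 s, 72 °C 12 s, followed by a melting curve. Normalized to 18S rRNA; each sample in triplicate.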

Data set [8] relates to MIA PaCa-2. The data set can be described thus: Inhibition of Hsp27 protein expression in chemoresistant human MIAPaCa2 cells after 48 hrs by Western blotting. The format is functional, cell-based. In short, it runs like this:
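MiaPaCa-2 cells treated and harvested at 48 h. Lysates loaded at 15 μg protein and blotted with rabbit polyclonal anti-human Hsp27 (1:5000) and vinculin reference (1:2000). Detected by enhanced chemiluminescence and band intensities quantified against untreated control.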

For data set [9], the system named is MIA PaCa-2. The data set can be described thus: Antitumor activity against human MIAPaCa2 cells xenografted in nude mouse assessed as reduction in tumor volume at 150 mg/kg, ip administered measured after 3 weeks. Set-up: scale not given: the % may be the effect or the level left. The settings on record: route intraperitoneal.
Data set [10] has as its system MIA PaCa-2. Nature of the data set: Induction of necrosis in chemoresistant human MIAPaCa2 cells up to 12 hrs by 7-aminoactinomycin D staining-based FACS analysis. Type of data set: functional. In short, it runs like this: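 MiaPaCa-2 cells seeded at 500 000 per 6 cm dish and left overnight, then treated or left untreated for 3, 6 and 12 h. Stained with 7-AAD for 15 min at 25 °C, then read immediately by flow cytometry; triplicate.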

Data set [11] relates to MIA PaCa-2. The data set can be described thus: Inhibition of Hsp27 protein expression in chemoresistant human MIAPaCa2 cells by alexa fluor 488 staining-based immunofluorescence assay. The format is functional, cell-based. In short, it runs like this:
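Treated and untreated MiaPaCa-2 cells fixed in 4% paraformaldehyde and permeabilized with 1% Triton. Incubated with mouse anti-Hsp27 monoclonal (1:500) overnight at 4 °C, blocked in BSA/PBS, then Alexa Fluor 488 secondary (1:750). Nuclei stained with DAPI for imaging.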

In data set [12] the test system is MIA PaCa-2. Nature of the data set: Induction of apoptosis in chemoresistant human MIAPaCa2 cells assessed as increase in cell accumulation at sub-G1/G0 phase after 48 hrs by FACS analysis relative to control. The format is functional. In short, it runs like this: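 MiaPaCa-2 cells treated 48 h, with untreated and gemcitabine controls. Cells trypsinized, PBS-washed and fixed overnight at 4 °C in cold 70% ethanol. Treated with RNase (500 μg/mL) and stained with propidium iodide (50 μg/mL). Sub-G1/G0 fraction read by flow cytometry on 10⁶ cells; triplicate.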

Data set [13] concerns MIA PaCa-2. The data set can be described thus: Induction of apoptosis in chemoresistant human MIAPaCa2 cells assessed as increase in DNA/histone nucleosome release after 48 hrs by ELISA relative to control. The format is functional. In short, it runs like this:
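MiaPaCa-2 cells seeded at 15 000/well for 24 h, then treated or left untreated for 48 h. Cells lysed after centrifugation at 200g. Supernatant put on streptavidin plate with biotin anti-histone and peroxidase anti-DNA antibodies, 2 h at room temperature. After washes, substrate added for 20 min and read at 405 nm. Expressed as fold increase in absorbance over control; triplicate.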

Data set [14] concerns MIA PaCa-2. Nature of the data set: Induction of necrosis in chemoresistant human MIAPaCa2 cells assessed as cell membrane damage associated LDH release up to 300 um after 1 hr. The format is functional. In short, it runs like this:
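MiaPaCa-2 cells seeded at 15 000/well; 24 h later exposed to compound in DMSO for 1 h. LDH reaction mixture added 1:1 and incubated 10 min at 25 °C. Lysis buffer set as 100% release and medium as 0%. Result is released LDH over total cellular LDH; triplicate.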

Structures are written as SMILES. The source made the active and inactive calls. The rule behind the calls is not given here.

As for `CCCCCC#Cc1nc(C(N)=O)n([C@@H]2O[C@H](CO)[C@@H](O)[C@H]2O)n1`, the inhibition result in the data set with MIA PaCa-2 [1] was “inactive”.
On to `CCCCCc1ccc(CCc2nc(C(N)=O)n([C@@H]3O[C@H](CO)[C@@H](O)[C@H]3O)n2)cc1`, for which the inhibition result with MIA PaCa-2 [1] is “inactive”.
On to `CCCCCc1ccc(C#Cc2nc(C(N)=O)n(COCCO)n2)cc1`, for which the inhibition entry in the data set on MIA PaCa-2 [1] is “inactive”.
Consider `CCCCCc1ccc(C#Cc2nc(C(=O)OC)n([C@@H]3O[C@H](COC(C)=O)[C@@H](OC(C)=O)[C@H]3OC(C)=O)n2)cc1`, for which the inhibition entry in the data set with MIA PaCa-2 [1] was “inactive”.
Same read-out and setting: next, `CCCc1ccc(C#Cc2nc(C(N)=O)n([C@@H]3O[C@H](CO)[C@@H](O)[C@H]3O)n2)cc1`: “inactive”; `CCCCCc1ccc(-c2nc(C(N)=O)n([C@@H]3O[C@H](CO)[C@@H](O)[C@H]3O)n2)cc1`: “inactive”; `CCCCCc1ccc(-c2cn(-c3nc(C(N)=O)n([C@@H]4O[C@H](CO)[C@@H](O)[C@H]4O)n3)nn2)cc1`: “inactive”.
The same measure, in the same setting: next, `COC(=O)c1nc(C#Cc2ccc(C(F)(F)F)cc2)nn1[C@@H]1O[C@H](COC(C)=O)[C@@H](OC(C)=O)[C@H]1OC(C)=O`: “inactive”; `Cc1ccc(C#Cc2nc(C(N)=O)n([C@@H]3O[C@H](CO)[C@@H](O)[C@H]3O)n2)cc1`: “inactive”; `CCCCCc1ccc(C#Cc2nc(C(N)=O)nn2[C@@H]2O[C@H](CO)[C@@H](O)[C@H]2O)cc1`: “inactive”.
As for `CCCCCc1ccc(C#Cc2nc(C(N)=O)n([C@@H]3O[C@H](CO)[C@@H](O)[C@H]3O)n2)cc1`, the “fold change (FC)” value with MIA PaCa-2 [2] worked out at 30; with MIA PaCa-2 [6], 12; with MIA PaCa-2 [12] it was 14; in the data set on MIA PaCa-2 [13], 40. The Activity result in the data set with Mus musculus [3] is on record as “Non-toxic”; with Mus musculus [5], “Non-toxic”; in the data set with MIA PaCa-2 [9] it was 50%; in the data set on MIA PaCa-2 [10] it was less than 2%; in the data set on MIA PaCa-2 [14] it was less than 2%. In addition, in the data set with MIA PaCa-2 [4], the inhibition result was “inactive”. Moreover, the “inhibition (INH)” value in the data set on MIA PaCa-2 [7] and in the data set with MIA PaCa-2 [1] was 80% in each case. Besides, the inhibition entry in the data set on MIA PaCa-2 [8] and in the data set on MIA PaCa-2 [11] was “Active” each time.
With `Nc1ccn([C@@H]2O[C@H](CO)[C@@H](O)C2(F)F)c(=O)n1` [GEMCITABINE], the “inhibition (INH)” value in the data set on MIA PaCa-2 [4] is reported as greater than 90%; in the data set with MIA PaCa-2 [1], less than 30%.
As to `NC(=O)c1nc(C#Cc2ccc(C(F)(F)F)cc2)nn1[C@@H]1O[C@H](CO)[C@@H](O)[C@H]1O`, the inhibition result in the data set with MIA PaCa-2 [1] is “inactive”.
